# Publication PMC4392893 (Cancer chemotherapy and pharmacology, 2014)
# Where two headings read alike, the source gives them in different places.
# Columns and labels:
# [1] = athymic nude mice, cited from earlier work
# NF-kB pathway = settings: mouse RAW264.7 macrophages; cited from earlier work
# [2] = test system: SCC Tu212 xenograft tumors; settings: cited from earlier work
# osteoclastogenesis = settings: in vitro; cited from earlier work
# IKKβ = settings: cited from earlier work
# MiPaPc xenografts = settings: 10 and 20 mg/kg i.p., ref Manuscripts in preparation 2013; cited from earlier work
# [3] = test system: osteoblastic differentiation and mineralization; settings: in vitro, associated with Smad signaling; cited from earlier work
# [4] = NADPH-dependent metabolism in mouse liver microsomes; assay type: in vitro ADME; settings: 10 μM, 15-minute incubation
# Outline: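 Liver microsomes came from male CD2F1 mice, untreated or given phenobarbital (80 mg/kg) or 3-methylcholanthrene (20 mg/kg) i.p. for 3 days. Microsomes were isolated on day 4 by differential centrifugation. Test compound at 10 µM was incubated at 37°C with 0.2–1 mg/ml protein, 1.0 mM NADPH, 5 mM MgCl2 and 100 mM potassium phosphate, pH 7.4, for 15 min. Controls lacked NADPH. Reactions were stopped with ice-cold methanol, and remaining drug was measured by LC/MS/MS.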
# [5] = Partition ratio and stability in fresh mouse whole blood; assay type: in vitro ADME; settings: 24-hour incubation in whole blood at 37°C
# Outline: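 Fresh mouse whole blood (heparin in citrate-phosphate-dextrose) was spiked in silanized amber vials and kept on ice or at 37°C for 24 h. On ice, aliquots were taken at 0, 5, 15, 30, 60, 120 and 240 min. Red cells were pelleted at 10,000 rpm for 3 min, and plasma was frozen at −20°C before LC/MS/MS. For partitioning, equal amounts (3.9–2000 nM) went into plasma and whole blood.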
# [6] = test system: NCI anti-cancer cell line screen; settings: read-out: Mean GI50; cited from earlier work
# [7] = EF-24 stability in dog plasma; assay type: in vitro ADME; settings: for Half-life in plasma: dog plasma, 4°
# Outline: (§1)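 Test compound at 31.25 or 1000 nM was held in plasma at 4°C and 37°C for 24 h. Plasmas: mouse and rat from heparin-CPD blood, dog heparinised, human from healthy volunteers. Aliquots at 5, 15 and 30 min and 1, 2, 4, 6 and 24 h went into silanized tubes, were frozen at −20°C, then protein-precipitated with methanol. Samples were quantified by LC/MS/MS (m/z 312→149) against an internal standard. Half-lives were derived from loss over time.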
# [8] = test system: human α1-acid glycoprotein; assay: Binding to α1-acid glycoprotein by ultracentrifugation; settings: α1-acid glycoprotein 1 mg/ml
# Outline: (§2)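 Ultracentrifugation binding assay. Matrices were thawed mouse, rat, dog or human plasma, human serum albumin (40 mg/ml in PBS, pH 7.4) or α1-acid glycoprotein (1 mg/ml). Samples were incubated 30 min at 37°C, then spun at 90,000 rpm for 3 h at 4°C. Drug was measured by LC/MS/MS before and after spinning, with upper supernatant taken as unbound. Supernatant protein-free status was confirmed by DC protein assay. Binding was calculated from percent recovered.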
# [9] = NADPH-dependent metabolism in human liver microsomes; assay type: in vitro ADME; settings: 10 μM, 120 minutes (Fig 4 legend)
# Outline: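 Pooled human liver microsomes came from livers unsuitable for transplantation. They were preincubated 2 min in 100 mM potassium phosphate (pH 7.4), 5 mM MgCl2 ± 1.0 mM NADPH at 37°C. Reactions were started with test compound (10 µM) at 0.2–1 mg/ml protein and ran 120 min. NADPH-free incubations served as controls. Reactions were quenched with ice-cold methanol (2:1), and remaining drug was quantified by LC/MS/MS.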
# [10] = EF-24 stability in mouse plasma; assay type: in vitro ADME; settings: for Half-life in plasma: mouse plasma, 4°
# Outline: as §1
# human serum albumin = human serum albumin (Homo sapiens, UniProt P02768); assay: Binding to human serum albumin by ultracentrifugation; settings: human serum albumin 40 mg/ml in phosphate buffered saline, pH 7.4
# Outline: as §2
# [11] = EF-24 stability in human plasma; assay type: in vitro ADME; settings: for half-life at 31.25 nM / half-life at 1000 nM: human, plasma, Half-life in plasma
# Outline: as §1
# [12] = Pharmacokinetics in male CD2F1 mice; assay type: in vivo, mouse; settings: for Bioavailability: by comparison of AUC values
# Outline: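 Male CD2F1 mice (19–26 g) received 10 mg/kg in D5W:DMSO (9:1) by tail-vein i.v., i.p. or oral gavage. Cardiac-puncture blood was drawn under methoxyflurane, two mice per time point, at 3–240 min (i.v.) or 3–480 min (i.p., oral). Plasma was analysed by LC/MS/MS. Half-life came from compartmental and AUC/CL from noncompartmental analysis of mean concentrations, bioavailability from AUC ratios. Urine was pooled over 24 h after 25 or 32 mg/kg i.v.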
# [13] = EF-24 stability in rat plasma; assay type: in vitro ADME; settings: for Half-life in plasma: 4°
# Outline: as §1
# [14] = Light sensitivity during assay development; assay type: physicochemical; settings: second peak prevented by aluminum foil or amber vials
# [15] = test system: HCT-116 human colon tumor xenograft; settings: cited from earlier work
# [16] = 10 mg/kg, intraperitoneal, male CD2F1 mice
# [17] = 10 mg/kg, oral, male CD2F1 mice
# [18] = male, CD2F1, mouse, plasma, ip, 10 mg/kg
# [19] = male, CD2F1, mouse, plasma, iv, 10 mg/kg
# [20] = male, CD2F1, mouse, plasma, po, 10 mg/kg
# Chain of human serum albumin (P02768 25-609): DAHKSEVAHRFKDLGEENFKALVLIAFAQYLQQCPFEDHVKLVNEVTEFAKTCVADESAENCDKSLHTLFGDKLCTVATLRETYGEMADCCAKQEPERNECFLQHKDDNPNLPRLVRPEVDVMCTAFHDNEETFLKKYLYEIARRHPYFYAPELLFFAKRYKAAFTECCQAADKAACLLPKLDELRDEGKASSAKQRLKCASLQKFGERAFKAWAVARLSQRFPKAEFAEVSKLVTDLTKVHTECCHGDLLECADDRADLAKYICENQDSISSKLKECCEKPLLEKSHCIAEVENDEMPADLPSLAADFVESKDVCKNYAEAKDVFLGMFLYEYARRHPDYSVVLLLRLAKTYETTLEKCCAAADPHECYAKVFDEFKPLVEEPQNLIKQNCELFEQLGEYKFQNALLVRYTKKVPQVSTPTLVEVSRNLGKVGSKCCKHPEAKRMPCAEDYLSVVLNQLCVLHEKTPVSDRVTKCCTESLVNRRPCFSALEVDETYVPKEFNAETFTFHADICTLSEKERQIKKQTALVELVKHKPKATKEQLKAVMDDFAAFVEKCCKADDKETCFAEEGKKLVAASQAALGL
structure (smiles),measurement,setting,value
"O=C1C(=Cc2ccccn2)CNCC1=Cc1ccccn1 [EF31, 3,5-Bis(2-pyridinylmethylidene)-4piperidone]",Average AUC(0-∞),[1]; 15 mg/kg i.p.,3386 h x ng mL^−1
same,Average AUC(0-∞),[1]; 25 mg/kg i.p.,7769 h x ng mL^−1
same,Fold more potent blocker of NF-kB pathway activity than EF24,NF-kB pathway,7 fold
same,Fold more potent blocker of NF-kB pathway activity than curcumin,NF-kB pathway,> 10 fold
same,Effect on xenograft tumors,[2]; 15 and 25 mg/kg i.p.,dose-response
same,Effect on osteoclastogenesis as compared with curcumin,osteoclastogenesis,suppressive effect
same,Fold more effective inhibition of IKKβ vs. EF24,IKKβ,~ 65 fold
CN1C/C(=C\c2ccccn2)C(=O)/C(=C/c2ccccn2)C1 [UBS-109],Effect on xenografts,MiPaPc xenografts,dose response
same,Effect on osteoblastic differentiation and mineralization,[3],unique stimulatory effect
same,Effect on xenografts,"[2]; 50, 100 and 150 mg/kg p.o., ref Manuscripts in preparation 2013",dose response
same,Effect on osteoclastogenesis as compared with curcumin,osteoclastogenesis,suppressive effect
"CC(=O)O.O=C1C(=Cc2ccccc2F)CNCC1=Cc1ccccc1F [EF-24, 3,5-bis[(2-fluorophenyl)methylene]-4-piperidinone acetate]",EF-24 consumed by NADPH-dependent metabolism,[4]; liver microsomes from 3MC-pretreated mice,54%
same,EF-24 consumed by NADPH-dependent metabolism,[4]; liver microsomes from PB-pretreated mice,41%
same,EF-24 consumed by NADPH-dependent metabolism,[4]; liver microsomes from untreated mice,40%
same,Stability in whole blood,[5],Multi-exponential loss
same,GI50,[6],0.7 µM
same,Half-life in plasma,[7]; 31.25 nM,Stable
same,Half-life in plasma,[7]; 1000 nM,Stable
same,half-life,"[7]; dog, plasma",35 h
same,half-life at 31.25 nM,"[7]; dog, plasma",36 h
same,half-life at 1000 nM,"[7]; dog, plasma",33 h
same,Percent bound,[8],< 20%
same,EF-24 consumed by NADPH-dependent metabolism,[9],> 70%
same,Half-life in plasma,[10]; 31.25 nM,Stable
same,Half-life in plasma,[10]; 1000 nM,Stable
same,half-life,"[10]; mouse, plasma",11 h
same,half-life at 31.25 nM,"[10]; mouse, plasma",12 h
same,half-life at 1000 nM,"[10]; mouse, plasma",10 h
same,Percent bound,human serum albumin,95-100%
same,Stability in plasma,[11]; 24-hour period,stable
same,half-life at 31.25 nM,[11]; 4°,84 h
same,half-life at 31.25 nM,[11]; 37°,79 h
same,half-life at 1000 nM,[11]; 4°,100 h
same,half-life at 1000 nM,[11]; 37°,58 h
same,Time of secondary peak concentration,"[12]; 10 mg/kg, i.p., male CD2F1 mice, plasma",360 min
same,Peak plasma concentration,"[12]; 10 mg/kg, i.v., male CD2F1 mice",2.5 µM
same,Bioavailability,"[12]; 10 mg/kg, intraperitoneal",34.7%
same,t1/2z,[12]; [16],3.65 h
same,t1/2α,[12]; [16],8.9 min
same,Cmax,"[12]; 10 mg/kg, intraperitoneal, male CD2F1 mice, plasma",833 nM
same,t1/2α,"[12]; 10 mg/kg, intravenous, male CD2F1 mice",0.4 min
same,Bioavailability,"[12]; 10 mg/kg, oral",60.1%
same,t1/2z,[12]; [17],2.95 h
same,t1/2α,[12]; [17],3.3 min
same,Cmax,"[12]; 10 mg/kg, oral, male CD2F1 mice, plasma",882 nM
same,AUC,[12]; [18],0.346 µM·h
same,Tmax,[12]; [18],3 min
same,half-life,"[12]; male, CD2F1, mouse, plasma, ip, 10 mg/kg, t1/2z, intraperitoneal, male CD2F1 mice",~3.33 h
same,AUC,[12]; [19],0.996 µM·h
same,Tmax,[12]; [19],2.7 min
same,Vd,[12]; [19],4.85 L/kg
same,clearance,[12]; [19],482 mL/min/kg
same,Cmax,"[12]; male, CD2F1, mouse, plasma, iv, 10 mg/kg, Cmax, male CD2F1 mice",2490 nM
same,half-life,"[12]; male, CD2F1, mouse, plasma, iv, 10 mg/kg, t1/2z (terminal elimination half-life), male CD2F1 mice",1.23 h
same,half-life,"[12]; male, CD2F1, mouse, plasma, iv, 10 mg/kg, t1/2β, male CD2F1 mice",0.09 h
same,AUC,[12]; [20],0.599 µM·h
same,Tmax,[12]; [20],3 min
same,half-life,"[12]; male, CD2F1, mouse, plasma, po, 10 mg/kg, t1/2z, male CD2F1 mice",~3.33 h
same,EF-24 in 24-hour pooled urine,[12]; mice administered 25 mg/kg or 32 mg/kg intravenously,not detected
same,Half-life in plasma,"[13]; rat plasma, 31.25 nM",Stable
same,Half-life in plasma,"[13]; rat plasma, 1000 nM",Stable
same,Stability in plasma,"[13]; rat plasma, 24-hour period",stable
same,half-life at 31.25 nM,"[13]; rat, plasma",50 h
same,half-life at 1000 nM,"[13]; rat, plasma",66 h
same,Stability to light,[14],light sensitivity
same,Tumor growth in vivo,[15]; dose of 200 μg/kg,inhibited tumor growth
same,Growth of HCT-116 human colon tumor xenograft,"[15]; mice, little apparent toxicity, no reference given",potent growth inhibition
